Activity data for five compounds are collected here from ChEMBL document CHEMBL1773027, “Development of new indole-derived neuroprotective agents” (2011).

SMILES strings stand for the structures. Calls of active or inactive are those of the source. No cut-off for these calls is given here.

Test [1] concerns Rattus norvegicus. Briefly: Neuroprotective activity against ACR-intoxicated Sprague-Dawley rat assessed as increase in adrenaline level in brain at 50 mg/kg, ip administered 10 mins prior to ACR injection 3 days per week for 3 weeks by ELISA relative to control. The format is functional. Conditions: route intraperitoneal. The method in brief:
(§1)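 Female Sprague–Dawley rats (n = 10/group) were injected with ACR 50 mg/kg ip in water, with agent at 50 mg/kg ip in 2% Tween 80 10 min before, 3 days/week for 3 weeks. Brain was homogenized 10% w/v in 50 mM Tris–HCl pH 7.4 with 300 mM sucrose and spun 1800 × g for 10 min at 4 °C. Adrenaline and noradrenaline were measured in the supernatant, as ng/mg protein.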
On the technique in general: An ELISA detects its analyte on a solid surface through an enzyme-linked reagent.

Test [2] concerns Rattus norvegicus. Briefly: Neuroprotective activity against ACR-intoxicated Sprague-Dawley rat assessed as increase in noradrenaline level in brain at 50 mg/kg, ip administered 10 mins prior to ACR injection 3 days per week for 3 weeks by ELISA relative to control. The format is functional. Conditions: route intraperitoneal. The method in brief: as §1
For test [3], the system named is Rattus norvegicus. Nature of the test: Neuroprotective activity against ACR-intoxicated Sprague-Dawley rat assessed as increase in dopamine level in brain at 50 mg/kg, ip administered 10 mins prior to ACR injection 3 days per week for 3 weeks by spectrofluorimetrically relative to control. The format is functional. Conditions: route intraperitoneal. The method in brief:
(§2)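 In this rat model (female Sprague–Dawley, n = 10/group), ACR 50 mg/kg ip in water was preceded by 10 min with agent at 50 mg/kg ip in 2% Tween 80, 3 days/week for 3 weeks. Brain dopamine was determined spectrofluorimetrically and expressed as ng/g tissue.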

Test [4] has as its system Rattus norvegicus. Nature of the test: Neuroprotective activity against ACR-intoxicated Sprague-Dawley rat assessed as decrease in malinoaldehyde level in brain at 50 mg/kg, ip administered 10 mins prior to ACR injection 3 days per week for 3 weeks […] relative to control. The format is functional. Also noted: scale not given: the % may be the effect or the level left. To be noted: route intraperitoneal.

The test system of test [5] is Rattus norvegicus. Briefly: Neuroprotective activity against ACR-intoxicated Sprague-Dawley rat assessed as increase in GSH level in brain at 50 mg/kg, ip administered 10 mins prior to ACR injection 3 days per week for 3 weeks […] relative to control. The format is functional. To be noted: route intraperitoneal.
Test [6] deals with Rattus norvegicus. Nature of the test: Neuroprotective activity against ACR-intoxicated Sprague-Dawley rat assessed as increase in Gpx level in brain at 50 mg/kg, ip administered 10 mins prior to ACR injection 3 days per week for 3 weeks […] relative to control. The format is functional. To be noted: route intraperitoneal.
The subject of test [7] is Rattus norvegicus. Briefly: Neuroprotective activity against ACR-intoxicated Sprague-Dawley rat assessed as increase in SOD level in brain at 50 mg/kg, ip administered 10 mins prior to ACR injection 3 days per week for 3 weeks by spectrofluorimetrically relative to control. The format is functional. To be noted: route intraperitoneal. The method in brief: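 Female Sprague–Dawley rats (160–180 g, n = 10/group) received ACR 50 mg/kg ip in water. Test agents were given at 50 mg/kg ip in 2% Tween 80, 10 min before ACR, 3 days/week for 3 weeks. Brain was homogenized 10% w/v in ice-cold 50 mM Tris–HCl pH 7.4 with 300 mM sucrose and spun 1800 × g for 10 min at 4 °C. Supernatant MDA, GSH, GPx and SOD were read spectrophotometrically by kit and expressed per mg protein (Lowry).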

Test [8] deals with Rattus norvegicus. Briefly: Neuroprotective activity against ACR-intoxicated Sprague-Dawley rat assessed as decrease in LDH level in brain at 50 mg/kg, ip administered 10 mins prior to ACR injection 3 days per week for 3 weeks by spectrofluorimetrically relative to control. The format is functional. Details: scale not given: the % may be the effect or the level left. Conditions: route intraperitoneal. The essentials:
(§3)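 Female Sprague–Dawley rats (n = 10/group) were dosed ip with ACR 50 mg/kg (water). Pretreatment was 50 mg/kg ip in 2% Tween 80 given 10 min earlier, 3 days/week for 3 weeks. The brain 10% homogenate (50 mM Tris–HCl pH 7.4, 300 mM sucrose) was centrifuged 1800 × g for 10 min at 4 °C. Supernatant LDH and CK activities were read spectrophotometrically by kit, as U/mg protein.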

In test [9] the test system is Rattus norvegicus. Nature of the test: Neuroprotective activity against ACR-intoxicated Sprague-Dawley rat assessed as increase in CK level in brain at 50 mg/kg, ip administered 10 mins prior to ACR injection 3 days per week for 3 weeks by spectrofluorimetrically relative to control. The format is functional. To be noted: route intraperitoneal. The essentials: as §3

For the next test, the system named is Brain. Nature of the test: Neuroprotective activity against ACR-intoxicated Sprague-Dawley rat brain assessed as appearance of normal neuron at 50 mg/kg, ip administered 10 mins prior to ACR injection 3 days per week for 3 weeks by hematoxylin and eosin staining method relative to ACR group. The format is functional, organism-based. Also noted: dose 50 mg/kg. The method in brief: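 After 3 weeks of ACR (50 mg/kg ip, water) plus pretreatment (50 mg/kg ip in 2% Tween 80, 10 min before, 3 days/week), rat brains were fixed in buffered formalin for 1 week. They were then washed in tap water for 24 h, dehydrated through graded alcohol, cleared in xylene and paraffin-embedded. Sections were examined microscopically for neuronal morphology.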

Test [10] deals with Rattus norvegicus. Briefly: Neuroprotective activity against ACR-intoxicated Sprague-Dawley rat assessed as decrease in dopamine level in brain at 50 mg/kg, ip administered 10 mins prior to ACR injection 3 days per week for 3 weeks by spectrofluorimetrically relative to control. The format is functional. Details: scale not given: the % may be the effect or the level left. Conditions: route intraperitoneal. The method in brief: as §2

The test system of test [11] is Rattus norvegicus. Nature of the test: Neuroprotective activity against ACR-intoxicated Sprague-Dawley rat assessed as decrease in GSH level in brain at 50 mg/kg, ip administered 10 mins prior to ACR injection 3 days per week for 3 weeks […] relative to control. The format is functional. Details: scale not given: the % may be the effect or the level left. To be noted: route intraperitoneal.

As to `C=NC(Cc1c[nH]c2ccccc12)C(=O)C1C(N)=NNC1N` (centres undefined), the Activity in the test on Rattus norvegicus [1] is on record as 15%; with Rattus norvegicus [2], 6%; in the test on Rattus norvegicus [3], 15%; with Rattus norvegicus [4], 22%; with Rattus norvegicus [5] it was 9%; in the test with Rattus norvegicus [6], 25%. Besides, the Activity worked out at 12% in the test with Rattus norvegicus [7], 20% with Rattus norvegicus [8] and 22% in the test with Rattus norvegicus [9]. The outcome with Brain was Active.

Turning to `N[C@@H](Cc1c[nH]c2ccccc12)C(=O)O` [TRYPTOPHAN], the Activity is 17% in the test with Rattus norvegicus [1]; 16% in the test on Rattus norvegicus [2]; 21% with Rattus norvegicus [3]; 25% in the test on Rattus norvegicus [4]; 9% in the test on Rattus norvegicus [5]; 38% in the test with Rattus norvegicus [6]. For the same compound, the Activity was 18% in the test with Rattus norvegicus [7], 35% in the test on Rattus norvegicus [8] and 27% in the test on Rattus norvegicus [9].

With `C=NC(Cc1c[nH]c2ccccc12)C(=O)C1C(N)=NC(=N)N=C1N` (centres undefined), the Activity in the test on Rattus norvegicus [1] turned out to be 10%; in the test with Rattus norvegicus [2], 1%; in the test on Rattus norvegicus [4] it was 5%; in the test with Rattus norvegicus [10] it was 2%; with Rattus norvegicus [11], 18%; with Rattus norvegicus [6], 1%. Besides, the Activity is 3% in the test with Rattus norvegicus [7], 10% in the test with Rattus norvegicus [8] and 7% with Rattus norvegicus [9]. Further, in the test on Brain, the result was Active.

As for `CCOC(=O)c1c(N)cnc(Cc2c[nH]c3ccccc23)c1Nc1ccccc1`, the Activity in the test with Rattus norvegicus [1] is given as 14%; in the test on Rattus norvegicus [2], 2%; in the test with Rattus norvegicus [3] it was 9%; in the test on Rattus norvegicus [4], 10%; with Rattus norvegicus [11], 18%; with Rattus norvegicus [6], 23%. Further, the Activity in the test on Rattus norvegicus [7] came to 6%; with Rattus norvegicus [8], 20%; with Rattus norvegicus [9] it was 14%. Further, in the test on Brain, the outcome was Active.

Regarding `O=C(Cc1nnn[nH]1)NC(Cc1c[nH]c2ccccc12)C(=O)O` (centres undefined), the Activity in the test with Rattus norvegicus [1] is reported as 67%; with Rattus norvegicus [2], 21%; with Rattus norvegicus [3], 29%; in the test on Rattus norvegicus [4], 26%; with Rattus norvegicus [5], 36%; in the test on Rattus norvegicus [6], 50%. Further, the figures for the Activity in the test on Rattus norvegicus [7], with Rattus norvegicus [8] and in the test with Rattus norvegicus [9] were 94%, 35% and 64%, respectively. The result in the test on Brain was Active.
